Reference: ChEMBL document CHEMBL4196006, “Aryl thiosemicarbazones for the treatment of trypanosomatidic infections” (Eur J Med Chem, 2018)
The source made the active and inactive calls. The rule behind the calls is not given here.

Columns and labels:
[1] = Cytotoxicity against human A549 cells assessed as growth inhibition at 10 uM after 48 hrs by CellTiter-Glo assay relative to control; values are per cent of control; settings: A549 cells
CYP2C9 = CYP2C9 (Homo sapiens, UniProt P11712); assay: Inhibition of human microsomal CYP2C9 expressed in baculovirus infected BTI-TN-5B1-4 cells at 10 uM incubated for 30 mins by luciferase assay relative to control; type: ADME
Procedure, shortened: (§1)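 CYP1A2, 2C9, 2C19, 2D6 and 3A4 in microsomes from baculovirus-infected insect cells, each with a P450-Glo luminogenic substrate. Inhibition read as loss of light; single-point at 10 μM, triplicate.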

Trypanosoma brucei [2] = assay: Potentiation of methotrexate-induced antitrypanosomal activity against Trypanosoma brucei Lister 427 bloodstream form at 10 uM after 72 hrs by resazurin dye-based assay; type: functional
CYP2D6 = CYP2D6 (Homo sapiens, UniProt P10635); assay: Inhibition of human microsomal CYP2D6 expressed in baculovirus infected BTI-TN-5B1-4 cells at 10 uM incubated for 30 mins by luciferase assay relative to control; type: ADME
Procedure, shortened: as §1

[3] = Cytotoxicity against human THP1 cells assessed as viable cells at 100 uM after 72 hrs by MTT assay relative to control; type: cell-based, THP-1; settings: read-out: Activity
Procedure, shortened: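 THP-1-derived macrophages exposed to compounds for 72 h, tested at 100 μM or in dose-response; viability read by MTT colorimetric assay.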

CYP1A2 = biological target: T1, CYP1A2 (Homo sapiens, UniProt P05177); assay: Inhibition of human microsomal CYP1A2 expressed in baculovirus infected BTI-TN-5B1-4 cells at 10 uM incubated for 30 mins by luciferase assay relative to control; type: ADME
T1 sequence (P05177 whole entry): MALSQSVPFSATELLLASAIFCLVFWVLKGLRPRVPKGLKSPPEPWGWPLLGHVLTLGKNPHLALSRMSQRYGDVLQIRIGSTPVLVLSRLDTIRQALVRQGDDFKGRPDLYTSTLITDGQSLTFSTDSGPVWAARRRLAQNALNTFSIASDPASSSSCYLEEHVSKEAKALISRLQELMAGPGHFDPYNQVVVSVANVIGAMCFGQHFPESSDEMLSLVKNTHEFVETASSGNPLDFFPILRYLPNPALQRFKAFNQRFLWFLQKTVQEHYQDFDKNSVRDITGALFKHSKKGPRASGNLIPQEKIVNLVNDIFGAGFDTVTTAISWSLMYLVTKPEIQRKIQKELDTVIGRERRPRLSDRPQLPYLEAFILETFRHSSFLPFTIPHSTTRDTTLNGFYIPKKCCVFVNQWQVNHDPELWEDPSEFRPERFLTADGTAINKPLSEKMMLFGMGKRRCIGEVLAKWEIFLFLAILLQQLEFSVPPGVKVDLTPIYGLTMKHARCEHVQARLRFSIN
Procedure, shortened: as §1

[4] = biological target: T2, Pteridine reductase 1 (Leishmania major) (UniProt Q01782); assay: Inhibition of Leishmania major PTR1 at 50 uM using H2B as substrate in presence of NADPH by photometric analysis relative to control
T2 sequence (whole entry): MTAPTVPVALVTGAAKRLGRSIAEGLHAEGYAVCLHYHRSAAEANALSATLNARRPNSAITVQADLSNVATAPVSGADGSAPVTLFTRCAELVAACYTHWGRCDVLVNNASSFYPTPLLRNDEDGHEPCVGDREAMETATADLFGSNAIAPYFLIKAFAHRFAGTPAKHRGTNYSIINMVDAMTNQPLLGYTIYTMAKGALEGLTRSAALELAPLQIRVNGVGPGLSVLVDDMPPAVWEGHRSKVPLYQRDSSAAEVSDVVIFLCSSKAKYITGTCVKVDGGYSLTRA

Trypanosoma brucei [5] = assay: Potentiation of methotrexate-induced antitrypanosomal activity against Trypanosoma brucei Lister 427 bloodstream form at 10 uM after 72 hrs by resazurin dye-based assay relative to control; type: functional
Trypanosoma brucei [6] = assay: Antitrypanosomal activity against Trypanosoma brucei Lister 427 bloodstream form at 10 uM after 72 hrs by resazurin dye-based assay relative to control; type: functional
hERG (KCNH2) = hERG (KCNH2) (Homo sapiens, UniProt Q12809); assay: Inhibition of human ERG at 10 uM incubated for 2 hrs by fluorescence polarisation assay relative to control
[7] = Cytotoxicity against human 786-O cells assessed as inhibition of mitochondrial viability at 10 uM after 6 hrs by CMXRos staining based assay relative to control; type: cell-based, 786-0; settings: read-out: INH
Procedure, shortened: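 Mitochondrial toxicity monitored by MitoTracker Red CMXRos uptake and high-content imaging; compound at 10 μM, triplicate.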

Trypanosoma brucei [8] = assay: Antitrypanosomal activity against Trypanosoma brucei Lister 427 bloodstream form assessed as parasite growth inhibition at 50 uM after 72 hrs by SYBR Green assay relative to control; type: functional; settings: for inhibition of growth at 50 µM: Lister 427, 72 h, read-out: GI
CYP2C19 = CYP2C19 (Homo sapiens, UniProt P33261); assay: Inhibition of human microsomal CYP2C19 expressed in baculovirus infected BTI-TN-5B1-4 cells at 10 uM incubated for 30 mins by luciferase assay relative to control; type: ADME
Procedure, shortened: as §1

Leishmania infantum = assay: Antileishmanial activity against Leishmania infantum amastigote form assessed as parasite growth inhibition at 50 uM after 72 hrs by steady-Glo reagent based assay relative to control; type: functional; settings: for inhibition of growth at 50 µM: read-out: GI
Procedure, shortened: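 Intramacrophage L. infantum amastigotes in THP-1-derived macrophages, tested at 50 μM or in dose-response. Plates held 72 h at 37 °C, 5% CO2. Medium was replaced by PBS, macrophages lysed, and parasites read by Steady-Glo luminescence. High-content imaging gave host cell number, infection ratio (infected/total cells) and parasites per infected cell. Values are means of at least two independent experiments.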

[9] = biological target: T3, Pteridine reductase, putative (Trypanosoma brucei) (UniProt Q581W1); assay: Inhibition of Trypanosoma brucei PTR1 at 50 uM using H2B as substrate in presence of NADPH by photometric analysis relative to control
T3 sequence (whole entry): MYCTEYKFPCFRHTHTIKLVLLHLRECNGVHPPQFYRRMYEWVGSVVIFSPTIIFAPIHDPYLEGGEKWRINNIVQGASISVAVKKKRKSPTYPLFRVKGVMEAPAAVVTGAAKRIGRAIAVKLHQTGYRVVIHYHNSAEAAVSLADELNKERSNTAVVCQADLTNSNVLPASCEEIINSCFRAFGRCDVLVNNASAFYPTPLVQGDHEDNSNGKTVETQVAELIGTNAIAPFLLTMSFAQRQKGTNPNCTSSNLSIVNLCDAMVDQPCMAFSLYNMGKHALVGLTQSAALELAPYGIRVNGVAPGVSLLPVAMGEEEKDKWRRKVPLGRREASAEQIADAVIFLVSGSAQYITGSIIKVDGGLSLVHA

Trypanosoma cruzi = assay: Antitrypanosomal activity against Trypanosoma cruzi amastigote form infected in human U2OS cells assessed as parasite growth inhibition at 50 uM after 72 hrs relative to control; type: functional; settings: for inhibition of growth at 50 µM: read-out: GI
Procedure, shortened: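 U2OS monolayers grown for 24 h, then infected with tissue-derived trypomastigotes of T. cruzi Y strain. Compounds were added 24 h after infection at 50 μM (single-point) or in dose-response, with 72 h exposure. Plates were fixed, stained and analysed by high-content imaging; activity was normalized to infected and non-infected controls. Means of at least two experiments; benznidazole as reference.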

CYP3A4 = CYP3A4 (Homo sapiens, UniProt P08684); assay: Inhibition of human microsomal CYP3A4 expressed in baculovirus infected BTI-TN-5B1-4 cells at 10 uM incubated for 30 mins by luciferase assay relative to control; type: ADME
Procedure, shortened: as §1

Aurora kinase B = Aurora kinase B (Homo sapiens, UniProt Q96GD4); assay: Inhibition of recombinant full-length human aurora B kinase expressed in baculovirus system at 10 uM using MBP as substrate incubated for 45 mins by ADP-glo kinase assay; settings: probe MBP
Procedure, shortened: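 Aurora B activity measured as ADP formation via coupled luciferase ADP-Glo luminescence; single-point at 10 μM, triplicate.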

[10] = Cytotoxicity against human U2OS cells assessed as viable cells at 50 uM after 72 hrs by MTT assay relative to control; type: cell-based; settings: read-out: Activity
[11] = Cytotoxicity against human WI38 cells assessed as growth inhibition at 10 uM after 48 hrs by CellTiter-Glo assay relative to control; values are per cent of control; settings: WI38 cells

Sequence of hERG (KCNH2) (Q12809 whole entry): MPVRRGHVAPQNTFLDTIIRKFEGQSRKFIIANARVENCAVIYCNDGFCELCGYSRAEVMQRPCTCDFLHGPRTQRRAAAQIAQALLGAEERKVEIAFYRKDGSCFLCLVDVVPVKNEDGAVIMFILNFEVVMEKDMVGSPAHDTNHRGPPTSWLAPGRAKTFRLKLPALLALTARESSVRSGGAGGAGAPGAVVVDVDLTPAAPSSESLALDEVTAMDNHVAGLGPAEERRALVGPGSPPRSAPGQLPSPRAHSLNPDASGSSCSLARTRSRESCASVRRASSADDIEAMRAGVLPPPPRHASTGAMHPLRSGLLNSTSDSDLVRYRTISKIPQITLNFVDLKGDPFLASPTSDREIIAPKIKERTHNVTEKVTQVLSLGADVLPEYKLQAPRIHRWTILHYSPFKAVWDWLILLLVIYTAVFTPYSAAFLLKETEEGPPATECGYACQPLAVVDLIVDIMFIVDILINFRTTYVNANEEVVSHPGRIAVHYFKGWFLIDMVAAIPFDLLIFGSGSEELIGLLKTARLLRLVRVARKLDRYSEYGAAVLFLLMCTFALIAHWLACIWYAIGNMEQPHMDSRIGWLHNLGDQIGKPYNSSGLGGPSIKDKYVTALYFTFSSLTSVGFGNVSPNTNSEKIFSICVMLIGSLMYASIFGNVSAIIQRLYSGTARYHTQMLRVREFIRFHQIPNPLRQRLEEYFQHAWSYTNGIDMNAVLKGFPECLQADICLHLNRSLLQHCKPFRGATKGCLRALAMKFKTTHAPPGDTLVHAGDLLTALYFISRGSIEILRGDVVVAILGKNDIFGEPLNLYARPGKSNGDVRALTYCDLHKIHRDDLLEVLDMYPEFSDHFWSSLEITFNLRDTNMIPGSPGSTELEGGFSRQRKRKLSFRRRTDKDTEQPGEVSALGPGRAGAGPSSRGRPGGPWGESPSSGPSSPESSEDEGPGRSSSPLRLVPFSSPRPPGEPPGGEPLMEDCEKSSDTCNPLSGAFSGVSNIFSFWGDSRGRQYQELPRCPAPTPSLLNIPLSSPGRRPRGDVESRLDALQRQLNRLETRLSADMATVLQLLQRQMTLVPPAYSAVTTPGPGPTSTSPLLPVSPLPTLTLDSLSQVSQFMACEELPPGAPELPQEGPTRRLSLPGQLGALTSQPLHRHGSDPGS
Sequence of CYP2C19 (P33261 whole entry): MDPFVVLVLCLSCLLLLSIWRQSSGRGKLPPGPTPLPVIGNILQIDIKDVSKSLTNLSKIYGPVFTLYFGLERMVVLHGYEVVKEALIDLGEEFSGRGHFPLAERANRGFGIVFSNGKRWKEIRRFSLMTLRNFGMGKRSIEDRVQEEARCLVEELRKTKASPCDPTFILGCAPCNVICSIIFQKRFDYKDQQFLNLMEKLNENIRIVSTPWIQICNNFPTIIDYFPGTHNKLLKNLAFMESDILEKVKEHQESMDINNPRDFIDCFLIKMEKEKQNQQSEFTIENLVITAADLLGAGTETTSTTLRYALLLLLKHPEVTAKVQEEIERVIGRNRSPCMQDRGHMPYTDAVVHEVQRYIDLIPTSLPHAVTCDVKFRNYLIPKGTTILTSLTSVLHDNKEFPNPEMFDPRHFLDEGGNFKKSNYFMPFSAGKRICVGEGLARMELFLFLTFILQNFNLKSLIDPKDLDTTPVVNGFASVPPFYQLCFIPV
Sequence of CYP2C9 (P11712 whole entry): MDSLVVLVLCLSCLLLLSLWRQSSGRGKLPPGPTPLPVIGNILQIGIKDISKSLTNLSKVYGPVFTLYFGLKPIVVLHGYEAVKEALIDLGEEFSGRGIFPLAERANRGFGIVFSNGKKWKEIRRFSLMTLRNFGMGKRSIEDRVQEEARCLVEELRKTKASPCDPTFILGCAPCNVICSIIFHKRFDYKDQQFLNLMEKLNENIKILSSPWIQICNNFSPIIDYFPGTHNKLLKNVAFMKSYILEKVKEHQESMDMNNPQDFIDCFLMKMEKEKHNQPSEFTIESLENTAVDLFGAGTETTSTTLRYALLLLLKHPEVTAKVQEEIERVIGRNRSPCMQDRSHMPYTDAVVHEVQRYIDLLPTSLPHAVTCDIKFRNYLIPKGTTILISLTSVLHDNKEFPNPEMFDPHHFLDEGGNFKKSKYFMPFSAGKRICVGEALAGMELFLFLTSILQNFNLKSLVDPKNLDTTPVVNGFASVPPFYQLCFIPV
Sequence of CYP3A4 (P08684 whole entry): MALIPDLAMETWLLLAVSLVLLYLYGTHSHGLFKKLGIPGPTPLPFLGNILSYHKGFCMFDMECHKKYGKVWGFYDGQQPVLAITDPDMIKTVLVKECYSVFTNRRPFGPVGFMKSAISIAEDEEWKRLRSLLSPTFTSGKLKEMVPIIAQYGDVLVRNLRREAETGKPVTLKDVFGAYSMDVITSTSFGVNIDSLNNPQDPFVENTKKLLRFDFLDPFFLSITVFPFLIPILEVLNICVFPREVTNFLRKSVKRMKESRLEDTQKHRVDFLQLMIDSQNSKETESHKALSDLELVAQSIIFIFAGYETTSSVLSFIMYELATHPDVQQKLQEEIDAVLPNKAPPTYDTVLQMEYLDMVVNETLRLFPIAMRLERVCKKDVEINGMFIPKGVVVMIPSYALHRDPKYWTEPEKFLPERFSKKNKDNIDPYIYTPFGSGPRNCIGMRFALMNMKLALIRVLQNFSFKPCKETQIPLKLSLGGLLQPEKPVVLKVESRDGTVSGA
Sequence of Aurora kinase B (Q96GD4 whole entry): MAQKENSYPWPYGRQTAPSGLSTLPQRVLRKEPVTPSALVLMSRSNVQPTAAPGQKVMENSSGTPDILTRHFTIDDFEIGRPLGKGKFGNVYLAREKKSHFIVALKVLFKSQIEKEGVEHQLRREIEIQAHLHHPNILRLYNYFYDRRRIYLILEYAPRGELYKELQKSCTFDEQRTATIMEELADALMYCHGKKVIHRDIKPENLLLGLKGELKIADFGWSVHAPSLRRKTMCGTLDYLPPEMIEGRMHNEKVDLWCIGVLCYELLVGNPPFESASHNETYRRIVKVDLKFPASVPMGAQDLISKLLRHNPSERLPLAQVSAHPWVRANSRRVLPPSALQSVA
Sequence of CYP2D6 (P10635 whole entry): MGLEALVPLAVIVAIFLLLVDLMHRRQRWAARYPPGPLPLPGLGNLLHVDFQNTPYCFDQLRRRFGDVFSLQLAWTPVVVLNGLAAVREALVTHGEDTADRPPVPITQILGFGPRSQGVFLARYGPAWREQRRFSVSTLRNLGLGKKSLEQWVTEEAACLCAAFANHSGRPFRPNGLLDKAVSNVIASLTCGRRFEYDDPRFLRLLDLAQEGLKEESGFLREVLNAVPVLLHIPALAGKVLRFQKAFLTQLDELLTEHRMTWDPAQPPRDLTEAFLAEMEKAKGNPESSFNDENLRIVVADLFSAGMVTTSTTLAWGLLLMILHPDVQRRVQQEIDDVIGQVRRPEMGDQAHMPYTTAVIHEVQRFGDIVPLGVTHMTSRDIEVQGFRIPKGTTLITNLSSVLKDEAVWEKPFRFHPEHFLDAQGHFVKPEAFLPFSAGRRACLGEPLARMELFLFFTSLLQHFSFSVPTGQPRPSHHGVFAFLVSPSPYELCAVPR

Structure (SMILES)	cell growth (% of control) at 48 h, 10 µM [1] [%]	inhibition at 0.5 h, 10 µM (CYP2C9) [%]	PF (Trypanosoma brucei [2])	inhibition at 0.5 h, 10 µM (CYP2D6) [%]	viability at 72 h, 100 µM [3] [%]	inhibition at 0.5 h, 10 µM (CYP1A2) [%]	inhibition [4] [%]	Activity (Trypanosoma brucei [5]) [%]	Activity (Trypanosoma brucei [6]) [%]	inhibition at 2 h, 10 µM (hERG (KCNH2)) [%]	cytotoxicity at 6 h, 10 µM [7] [%]	inhibition at 0.5 h, 10 µM (CYP2C19) [%]	inhibition of growth at 50 µM (Leishmania infantum) [%]	inhibition [9]	inhibition of growth at 50 µM (Trypanosoma cruzi) [%]	inhibition at 0.5 h, 10 µM (CYP3A4) [%]	inhibition at 0.75 h, 10 µM (Aurora kinase B) [%]	viability at 72 h, 50 µM [10] [%]	cell growth (% of control) at 48 h, 10 µM [11] [%]	growth inhibition (GI) (Trypanosoma brucei [8])	further results
NC(=S)N/N=C/c1cccc(-c2ccccc2)c1	110	14.7	1.77	20.6	45.2	83.9	3.5	93.5	28.5	5.99	4.4	-27.2	35.8	9.25%	20.2	5.26	-4.25	112	111	–	inhibition of growth at 50 µM (Trypanosoma brucei [8]): 0.9%
NC(=S)N/N=C/c1cccc(-c2ccc3c(c2)OCO3)c1	111	45.3	1.53	76.9	2.61	101	0.33	96.33	38.67	9.13	15.7	48.4	46.9	0.16%	71.3	69.7	-3.81	81.5	91.9	–	inhibition of growth at 50 µM (Trypanosoma brucei [8]): 61.8%
NC(=S)N/N=C/C(O)C(O)C(O)CO (stereo not given)	129	-19.7	0.65	-54.5	67.6	-13.2	4.38	16.17	0.5	-11.1	-1.92	-35.1	–	1.7%	–	-27.9	-7.51	146	95.7	inactive	growth inhibition (GI) (Leishmania infantum): inactive; growth inhibition (GI) (Trypanosoma cruzi): inactive
N/C(S)=N/N=C/c1ccc([N+](=O)[O-])cc1	128	-3.66	1.12	-16.9	75.6	11.6	7.99	36.33	8.17	4.43	0.08	-38.4	19	3.76%	40.1	8.17	-9.68	85.6	122	inactive	–
C/C(=N\NC(N)=S)c1ccc(N)cc1	141	7.46	2.6	-13.1	95.2	11.5	2.62	75.17	4.67	6.38	-5.04	-20.7	9.54	10.2%	51.8	-4.06	-14.2	113	83.1	inactive	–
COc1cc(/C=N/NC(N)=S)cc(OC)c1OC	140	-6.01	1.92	-21	40.2	15.1	7.53	51.67	2.67	-1.36	4.79	-28.1	7.19	2.13%	–	-30.2	-17.7	65.5	111	–	inhibition of growth at 50 µM (Trypanosoma brucei [8]): 0.21%; growth inhibition (GI) (Trypanosoma cruzi): inactive
N/C(S)=N/N=C/c1ccc(Cl)c(Cl)c1	100	24.3	1.36	27.3	56.4	76.8	9.38	84	37.33	-9.32	5.87	-14.9	17.6	inactive	23.1	-10.6	-9.56	101	107	inactive	–
